In ChEMBL document CHEMBL4152376, “Optimization of 8-Hydroxyquinolines as Inhibitors of Catechol O-Methyltransferase” (J Med Chem, 2018):

How the values were obtained:
[1] = target: T1, Catechol O-methyltransferase (Homo sapiens, UniProt P21964); assay: Inhibition of c-terminal hexa-His tagged human MB-COMT (unknown origin)
T1 sequence (P21964 whole entry): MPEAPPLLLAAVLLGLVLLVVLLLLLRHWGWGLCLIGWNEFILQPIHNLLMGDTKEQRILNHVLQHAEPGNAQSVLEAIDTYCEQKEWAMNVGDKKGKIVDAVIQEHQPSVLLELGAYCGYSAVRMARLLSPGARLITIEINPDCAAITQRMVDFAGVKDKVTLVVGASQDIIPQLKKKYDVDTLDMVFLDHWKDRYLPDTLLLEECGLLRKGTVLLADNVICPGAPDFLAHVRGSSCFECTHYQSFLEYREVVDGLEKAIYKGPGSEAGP

[2] = target: T1, Catechol O-methyltransferase; assay: Inhibition of c-terminal hexa-His tagged human MB-COMT expressed in HEK293 cell membrane homogenate using norepinephrine as substrate after 1 hr in presence of SAM by MTase glo methyltransferase assay
Outline: (§1)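 Membrane homogenate of HEK293 cells expressing C-terminal His6 MB-COMT (human about 7 ng, rat about 4 ng per well, protein by Bradford […]). 20 µM SAM and 7 µM norepinephrine in 50 mM Tris, 5–10 mM MgCl2, 2.5 mM DTT, pH 6.9, final DMSO 1.5%. 1 h at 37 °C, then MTase-Glo luminescence. […] 4-parameter IC50 fit; triplicate points, three experiments.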

[3] = target: T1, Catechol O-methyltransferase; assay: Inhibition of c-terminal hexa-His tagged human S-COMT expressed in HEK293-6E cell membrane homogenate using 7,8-dihydroxy-4-methylcoumarin as substrate after 1 hr in presence of SAM by MTase glo methyltransferase assay
Outline: (§2)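 His6-tagged S-COMT (human or rat), expressed in 293-6E cells and purified by Ni-NTA and size exclusion, 1 ng per well. 20 µM SAM and 10 µM 7,8-dihydroxy-4-methylcoumarin in pH 6.9 Tris/MgCl2/DTT buffer, 1.5% DMSO. 1 h at 37 °C, then MTase-Glo luminescence read against a SAH standard curve. […] 4-parameter IC50; triplicate wells, three runs.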

Rattus norvegicus [4] = assay: Oral bioavailability in rat at 3/10 mg/kg; type: ADME, organism-based; details: in vivo
Outline: (§3)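 Rat pharmacokinetics after a 1 mpk iv dose (n=3) and a 3 or 10 mpk oral dose (n=3).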

[5] = Half life in rat at 1 mg/kg, iv or 3/10 mg/kg, po; type: ADME, organism-based; details: in vivo; outline: as §3
Rattus norvegicus [6] = assay: Volume of distribution at steady state in rat at 1 mg/kg, iv or 3/10 mg/kg, po; type: ADME, organism-based; details: in vivo; outline: as §3
[7] = Fraction unbound in rat plasma by equilibrium dialysis; type: ADME, cell-free
Outline: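 Percent free drug in mouse or rat plasma, measured by equilibrium dialysis.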

[8] = Drug uptake in brain of C57BL/6J mouse at 10 mg/kg, ip measured at 1 hr post dose; type: ADME, organism-based; details: for Drug uptake: in vivo, 1 h, BLD = below limit of detection; for concentration at 1 h: C57BL/6J, brain, read-out: Drug uptake
Outline: (§4)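 Male C57BL/6J mice (8 weeks), single ip injection of 10 mg/kg suspended in 0.1% Tween80/0.1% antifoam/1% methylcellulose at 10 mL/kg. Two mice per timepoint; at 1 h, plasma separated at 4 °C and brain homogenized in 4 volumes PBS pH 7.4. Total brain and plasma levels measured.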

[9] = Plasma concentration C57BL/6J mouse at 10 mg/kg, ip measured at 1 hr post dose; type: ADME, organism-based; outline: as §4
[10] = Clearance in rat hepatocytes assessed as per million cells; type: ADME, cell-based, Hepatocyte; details: read-out: CLH
[11] = target: T2, Catechol O-methyltransferase (Rattus norvegicus, UniProt P22734); assay: Inhibition of c-terminal hexa-His tagged rat MB-COMT expressed in HEK293 cell membrane homogenate using norepinephrine as substrate after 1 hr in presence of SAM by MTase glo methyltransferase assay; outline: as §1
T2 sequence (P22734 whole entry): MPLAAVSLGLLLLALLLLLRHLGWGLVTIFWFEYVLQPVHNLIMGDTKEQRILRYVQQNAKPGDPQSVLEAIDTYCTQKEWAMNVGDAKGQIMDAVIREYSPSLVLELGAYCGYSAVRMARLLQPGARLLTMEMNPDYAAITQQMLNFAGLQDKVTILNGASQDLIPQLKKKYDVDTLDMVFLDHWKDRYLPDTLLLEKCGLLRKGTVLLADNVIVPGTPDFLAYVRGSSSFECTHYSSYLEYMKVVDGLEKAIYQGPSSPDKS

[12] = target: T2, Catechol O-methyltransferase; assay: Inhibition of c-terminal hexa-His tagged rat S-COMT expressed in HEK293-6E cell membrane homogenate using 7,8-dihydroxy-4-methylcoumarin as substrate after 1 hr in presence of SAM by MTase glo methyltransferase assay; outline: as §2
[13] = Efflux ratio of permeability in MDCK cells; type: ADME, cell-based, Canis lupus familiaris; details: dog
Outline: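 Efflux ratio taken as […] transport across P-glycoprotein-expressing MDCK cells.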

[14] = Apparent permeability of the compound in MDCK cells; type: ADME, cell-based, Canis lupus familiaris; details: dog
[15] = Unbound plasma concentration in Sprague-Dawley rat 10 mg/kg, po after 4 hrs by ES-UPLC analysis; type: ADME, organism-based; details: in vivo
Outline: (§5)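 Sprague Dawley rats given 10 mg/kg po; CSF, plasma and brain collected at 4 h. Drug measured in CSF; free plasma and brain levels computed from total levels using plasma protein and brain tissue binding fractions. Free CSF derived from CSF binding by equilibrium dialysis with pooled rat CSF. Ratios taken from these values.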

[16] = Unbound drug level in brain of Sprague-Dawley rat at 10 mg/kg, po after 4 hrs by ES-UPLC analysis; type: ADME, organism-based; details: in vivo; outline: as §5
[17] = Drug level in CSF of Sprague-Dawley rat at 10 mg/kg, po after 4 hrs by ES-UPLC analysis; type: ADME, organism-based, Cerebrospinal fluid; details: read-out: Drug uptake; outline: as §5
[18] = Ratio of drug level in CSF of Sprague-Dawley rat to unbound plasma concentration in Sprague-Dawley rat at 10 mg/kg, po after 4 hrs by ES-UPLC analysis; type: ADME, organism-based; details: in vivo; outline: as §5
[19] = Ratio of drug level in CSF of Sprague-Dawley rat to unbound brain concentration in Sprague-Dawley rat at 10 mg/kg, po after 4 hrs by ES-UPLC analysis; type: ADME, organism-based; details: in vivo; outline: as §5
[20] = Ratio of unbound drug level in CSF of Sprague-Dawley rat to unbound plasma concentration in Sprague-Dawley rat at 10 mg/kg, po after 4 hrs by ES-UPLC analysis; type: ADME, organism-based; details: CSF and plasma; outline: as §5
Rattus norvegicus [21] = assay: In vivo inhibition of COMT in Sprague-Dawley rat assessed as HVA levels in CSF at 10 mg/kg, po measured at 4 hrs post dose by LC-MS analysis relative to control; type: functional; parameters: scale not given: the % may be the effect or the level left
Outline: (§6)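 Male Sprague Dawley rats (176–200 g on arrival) dosed orally at 10 mg/kg in Tween80/antifoam/methylcellulose suspension, 10 mL/kg, vehicle group as control (n=5–10). At 4 h under isoflurane, CSF drawn from cisterna magna. HVA and DOPAC quantified by LC-MS against standards in 0.01 M perchloric acid/aCSF with d5 internal standards. Reported as % of vehicle.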

Rattus norvegicus [22] = assay: In vivo inhibition of COMT in Sprague-Dawley rat assessed as DOPAC levels in CSF at 10 mg/kg, po measured at 4 hrs post dose by LC-MS analysis relative to control; type: functional; outline: as §6
[23] = Protein binding in CSF of Sprague-Dawley rat at 2 uM by equilibrium dialysis; type: ADME, tissue-based, Cerebrospinal fluid; details: read-out: PB (converted)
Outline: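 Binding in pooled rat CSF measured by equilibrium dialysis at 2 µM test concentration.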

SMILES | IC50 [2] [nM] | IC50 [3] [nM] | F (Rattus norvegicus [4]) [%] | half-life [5] [h] | Vdss (Rattus norvegicus [6]) [L/kg] | concentration at 1 h [9] [ng/mL] | hepatocyte CLint [10] [µL/min/1e6 cells] | concentration at 1 h [8] [ng/g] | further results
Cc1ccc(S(=O)(=O)c2cc(O)c3ncccc3c2)cc1 |  |  |  |  |  |  |  |  | IC50 [1]: 1580 nM
Cc1ccc(S(=O)(=O)c2cc(C(F)(F)F)c(O)c3ncccc23)cc1 | > 10000 | > 10000 |  |  |  |  |  |  | 
O=S(=O)(O)c1ccc(O)c2ncccc12 |  |  |  |  |  |  |  |  | IC50 [1]: 6310 nM
O=S(=O)(c1ccc(O)c2ncccc12)C1CCCC1 | 6.31 | 501 | 24 | 0.18 | 1.8 | 173 |  |  | Fu [7]: 0.5; Drug uptake [8]: Bld
O=S(=O)(c1cc(C(F)(F)F)c(O)c2ncccc12)C1CCCC1 | > 10000 | > 10000 |  |  |  |  |  |  | 
O=S(=O)(c1ccc(F)cc1)c1cc(F)c(O)c2ncccc12 | 3.98 | 1580 | 100 | 4.5 | 3.5 | 5720 | 15 | 527 | IC50 [11]: < 1 nM; IC50 [12]: > 10000 nM; efflux ratio [13]: 0.7; Papp [14]: > 10 ×10⁻⁶ cm/s; Cp(f) [15]: 48 nM; Drug uptake(free) [16]: 7.7 nM; concentration at 4 h [17]: 127 nM; Ratio [18]: 2.6; Ratio [19]: 16; Kp uu at 4 h [20]: 1.2; Activity (Rattus norvegicus [21]): 86%; CSF DOPAC level (% of vehicle) (Rattus norvegicus [22]): 173%; fraction unbound at 2 µM [23]: 0.47
CCS(=O)(=O)c1ccc(O)c2ncccc12 | 50.1 | 1580 |  |  |  | 250 | 39 | 11 | 
Cc1ccc(S(=O)(=O)c2ccc(O)c3ncccc23)cc1 | 20 | 501 |  |  |  |  |  |  | IC50 [1]: 20 nM
Cc1ccc(S(=O)(=O)c2cc(Cl)c(O)c3ncccc23)cc1 | 316 | > 10000 | 45 | 0.31 | 0.67 | 9780 | 78 | 1690 | efflux ratio [13]: 2.2; Papp [14]: > 10 ×10⁻⁶ cm/s
O=S(=O)(c1cc(Cl)c(O)c2ncccc12)N1CCCC1 | 10 | 3160 | 33 | 8.6 | 0.8 | 16200 | 14 | 1150 | efflux ratio [13]: 0.4; Fu [7]: 0.5
O=S(=O)(c1ccc(C(F)(F)F)cc1)c1cc(F)c(O)c2ncccc12 | 79.4 | 6310 | 66 | 3.5 | 3.8 | 2540 | 12 | 1090 | efflux ratio [13]: 1.1; Fu [7]: 0.6
Cc1ccc(C(=O)c2ccc(O)c3ncccc23)cc1 | 3980 |  |  |  |  |  |  |  | 
O=S(=O)(c1cc(Cl)c(O)c2ncccc12)C1CCCC1 | 20 | 7940 | 37 | 11 | 0.3 | 14700 | 18 | 2790 | IC50 [11]: < 1 nM; IC50 [12]: > 10000 nM; Fu [7]: 0.5; Cp(f) [15]: 32 nM; Drug uptake(free) [16]: 5.6 nM; concentration at 4 h [17]: 358 nM; Ratio [18]: 11; Ratio [19]: 64; Activity (Rattus norvegicus [21]): 97%; CSF DOPAC level (% of vehicle) (Rattus norvegicus [22]): 213%
O=S(=O)(c1cc(F)c(O)c2ncccc12)C1CCCC1 | 2 | 2510 | 32 | 7.7 | 0.41 | 6160 | 19 | 1910 | IC50 [11]: < 1 nM; IC50 [12]: 7940 nM; efflux ratio [13]: 0.5; Fu [7]: 0.2; Cp(f) [15]: 19 nM; Drug uptake(free) [16]: 12.8 nM; concentration at 4 h [17]: 321 nM; Ratio [18]: 16.5; Ratio [19]: 25; Kp uu at 4 h [20]: 7.3; Activity (Rattus norvegicus [21]): 66%; CSF DOPAC level (% of vehicle) (Rattus norvegicus [22]): 218%; fraction unbound at 2 µM [23]: 0.43
O=S(=O)(c1ccc(C(F)(F)F)cc1)c1ccc(O)c2ncccc12 | 63.1 | 1260 |  |  |  | 3540 | 46 |  | Drug uptake [8]: Bld
Cc1ccc(-c2ccc(O)c3ncccc23)cc1 | 251 |  |  |  |  |  |  |  | 
Oc1cccc2cccnc12 [OXYQUINOLINE] | 1580 |  |  |  |  |  |  |  | IC50 [1]: 3160 nM
O=S(=O)(c1ccc(F)cc1)c1cc(Cl)c(O)c2ncccc12 | 200 | > 10000 | 23 | 8.9 | 0.23 | 16600 | 4 | 5660 | efflux ratio [13]: 0.8; Fu [7]: 0.5
COc1ccc(S(=O)(=O)N2CCCC2)c2cccnc12 | > 10000 |  |  |  |  |  |  |  | 
O=S(=O)(c1ccc(O)c2ncccc12)N1CCC(c2ccc(F)cc2)C1 (stereo not given) | 3.16 |  |  |  |  |  | 255 |  | 
Cc1ccc(S(=O)(=O)c2cc(Br)c(O)c3ncccc23)cc1 | 1260 | > 10000 |  |  |  |  |  |  | 
O=S(=O)(c1ccc(O)c2ncccc12)N1CCCC1 | 7.94 | 2000 |  |  |  | 68 | 177 | 10.5 | 
Cc1ccc(S(=O)(=O)c2cc(F)c(O)c3ncccc23)cc1 | 6.31 | 501 | 34 | 0.26 | 1.2 | 1740 | 36 | 518 | 
Cc1cc(S(=O)(=O)N2CCCC2)c2cccnc2c1O | 20 | 3160 |  |  |  | 576 | 103 | 55 | 
O=C(c1ccc(O)c2ncccc12)N1CCCC1 | > 10000 |  |  |  |  |  |  |  | 
